# MrgX1 ag: activates human MrgX1 receptor signaling; Q96LB2; MrgX1-HEK293 cells, Fluo-4 calcium fluorescence, agonist mode; active compounds read high; B-score at 10 µM; 0.44% of 310,000 active;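 active = calcium response B-score plate-corrected fluorescence ratio at least 3 library SD, with starting fluorescence B-score inside 5 SD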
# Target sequence (Q96LB2 whole entry, looked up): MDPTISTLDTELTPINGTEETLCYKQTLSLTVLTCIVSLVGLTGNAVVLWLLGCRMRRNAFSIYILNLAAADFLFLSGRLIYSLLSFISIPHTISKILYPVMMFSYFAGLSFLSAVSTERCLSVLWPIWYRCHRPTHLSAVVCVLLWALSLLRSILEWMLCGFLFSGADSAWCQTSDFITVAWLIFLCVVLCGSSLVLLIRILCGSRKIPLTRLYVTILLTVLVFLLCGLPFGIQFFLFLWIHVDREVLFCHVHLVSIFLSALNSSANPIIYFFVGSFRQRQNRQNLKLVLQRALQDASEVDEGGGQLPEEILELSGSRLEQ
#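 Material: MrgX1-expressing HEK293 cells / Dosing: compound as first of three additions / Incubation: overnight seeding, then 1 h dark dye loading / Signal: Fluo-4 NW calcium fluorescence / Evaluation: B-scored fluorescence response ratio / Benchmarks: positive and negative control wells on each plate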
# MrgX1 allo act: allosterically activates human MrgX1 receptor signaling. B-score at 10 µM. 0.63% of 310,000 active. MrgX1-HEK293, Fluo-4 calcium flux, FDSS; active compounds read high. Q96LB2;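 active = plate-corrected calcium response at least 3 library SD above typical, normal starting fluorescence, not activating the receptor alone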;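 note: compound read alongside a low EC10 to EC30 dose of BAM8-22 agonist; peak minus trough fluorescence over baseline measured at the second addition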
# RGS4 inh: human RGS4 inhibition; P49798; HEK293 M3R/RGS4 inducible, Fluo-4 calcium flux; active compounds read high; triggered by carbachol at its EC20; B-score at 10 µM; 0.45% of 310,000 active; AID 463165;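 active = B-score, a plate-corrected calcium signal, over three deviations above library mean, with baseline fluorescence within five deviations of library mean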;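 note: RGS4 expression induced by doxycycline in cells with stable M3 receptor; B-score is computed from the integrated fluorescence ratio over baseline after carbachol; higher B-score means a larger calcium signal and so more RGS4 inhibition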
# Target sequence (P49798 whole entry, looked up): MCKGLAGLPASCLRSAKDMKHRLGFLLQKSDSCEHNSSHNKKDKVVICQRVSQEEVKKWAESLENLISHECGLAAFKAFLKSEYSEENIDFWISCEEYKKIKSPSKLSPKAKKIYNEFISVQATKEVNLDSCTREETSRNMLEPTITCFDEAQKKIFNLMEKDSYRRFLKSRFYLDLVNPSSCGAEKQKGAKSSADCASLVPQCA
# MrgX1 antagonist: human MrgX1 receptor antagonism, primary screen; Q96LB2; MRGX1-HEK293 calcium flux, Fluo-4, BAM8-22 antagonism; active compounds read low; B-score at 10 µM; 1.3% of 310,000 active; AID 588676;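 active = calcium-response B-score plate-corrected more than 3 library SD below zero, starting fluorescence within 5 deviations, no agonist response on first addition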;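 note: peak minus trough fluorescence over baseline after final BAM8-22 challenge near maximal dose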
# RGS4 pot: RGS4 potentiation or activation. HEK293 M3R/inducible RGS4, carbachol calcium flux Fluo4; active compounds read low. B-score at 10 µM. 0.92% of 310,000 active;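 active = B-score of the integrated calcium signal more than 4 SD below the library mean, with starting fluorescence not abnormally high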;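 note: negative B-score means reduced calcium response which marks RGS4 activation or potentiation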
#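 Assay system: Inducible-RGS4 HEK293 cells carrying M3 receptor | Schedule: Compound preincubation 20 min at room temperature before agonist | Signal: Kinetic calcium fluorescence imaging with Fluo4-AM dye, 2 µM | Read-out basis: B score from integrated fluorescence ratio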
# MrgX1 ag confirm: human MrgX1 agonism, re-confirmation screen; shares compounds with MrgX1 ag; MrgX1-HEK293, Fluo-4 calcium fluorescence, FDSS; activation, % at 10 µM; 78% of 600 active; AID 602412;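 active = calcium signal rise, corrected for plate position, at least 3 library SD high, with starting brightness within 5 such deviations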
# HEK293 Ca flux: counter-screen for MrgX1 antagonists: effect in parental HEK293 cells | shares compounds with MrgX1 antagonist | Fluo-4 calcium fluorescence, FDSS | fluorescence ratio F(max-min)/F0 at 10 µM | 2% of 4,000 active | AID 624111;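 active = duplicate-averaged calcium fluorescence ratio at least three times the standard deviation of buffer wells, a nonspecific response in parental cells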
# HEK293 Ca counter: MrgX1 allosteric activator counter-screen hit in parental HEK293 cells | shares compounds with MrgX1 antagonist | parental HEK293 calcium flux, Fluo-4 fluorescence ratio; active compounds read high | fluorescence ratio F(max-min)/F0 at 10 µM | 0.4% of 4,000 active | AID 624114;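 active = calcium fluorescence ratio, averaged over duplicates, at least 3 SD of the buffer-well ratio, meaning a nonspecific response in receptor-free cells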;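 note: untransfected parental HEK293 lacking MrgX1 used as counterscreen for MrgX1 allosteric activators; fluorescence change taken during the second addition on a kinetic imager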
# HEK293 Ca cntr2: MrgX1 activator counter-screen hit in parental HEK293 cells; shares compounds with MrgX1 antagonist; Fluo-4 calcium fluorescence (FDSS); active compounds read high; fluorescence ratio F(max-min)/F0 at 10 µM; 8.7% of 4,000 active; AID 624115;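 active = calcium fluorescence ratio at least three times the spread of buffer wells, meaning a non-specific response in parental cells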
# Numbers without * were called inactive; i = inactive; . = no result given. Shown are actives, neighbours in structure and some others; about 3.5% of the full set was active somewhere.
SMILES,MrgX1 ag,MrgX1 allo act,RGS4 inh,MrgX1 antagonist,RGS4 pot,MrgX1 ag confirm,HEK293 Ca flux,HEK293 Ca counter,HEK293 Ca cntr2
CC1(C)Cc2c(c(-c3ccco3)nc3sc4c(NCCCO)ncnc4c23)CO1,i,i,i,i,i,.,.,.,.
Cn1c2ccccc2c(=O)c2c(=O)n(C3CCCCC3)c(-c3cccs3)nc21,110*,i,i,i,i,596%*,i,i,98*
Cc1ccc(NS(=O)(=O)c2ccc(C(=O)N3CC(C)OC(C)C3)cc2)cc1 (stereo not drawn),29*,i,i,i,i,151%*,i,i,i
CCOc1cccc(=O)c2c(C)n(Cc3ccco3)c(C)c12,i,i,i,i,i,.,.,.,.
N#Cc1c(-c2ccc(F)cc2)cc(-c2cccnc2)nc1N,i,i,i,i,i,.,.,.,.
O=c1c2c(-c3ccccc3)csc2ncn1/N=C/c1cccc([N+](=O)[O-])c1O,71*,i,i,i,i,315%*,i,i,76*
CC1(C)CSC(=NCc2ccccc2)N1C(=O)c1cccc([N+](=O)[O-])c1,84*,i,i,i,i,505%*,i,i,103*
Cc1ccc(-c2ccc(CCC(=O)O)n2Cc2ccco2)cc1,31*,i,i,i,i,129%*,i,i,i
C/C(=N\O)C(=O)Nc1ccccc1,i,i,i,i,i,.,.,.,.
Cc1ccccc1NC(=O)CN1CCOCC1,35*,i,i,i,i,i,i,i,i
CCOC(=O)c1c(CC(C)C)csc1NC(=O)c1ccccc1C(=O)O,37*,i,i,i,i,220%*,i,i,i
Oc1cccc(Nc2nc(O)c(/C=C3\C=Nc4ccccc43)s2)c1,39*,i,.,i,.,416%*,i,i,76*
COc1ccc(C(=O)NC(=S)NNC(=O)[C@H]2C[C@@H]2c2ccccc2)cc1OC,67*,i,i,i,i,378%*,i,i,72*
CC(C)c1ccc(N(C(=O)c2csnn2)C(C(=O)NC2CCCC2)c2cccnc2)cc1 (stereo not drawn),33*,i,i,i,i,i,i,i,i
CCOc1ccc(NC(=S)NC(C)C(c2ccccc2)N2CCN(C)CC2)cc1 (stereo not drawn),i,i,i,i,i,.,.,.,.
COc1ccc2c(=O)c3ccccc3oc2c1,i,i,i,i,i,.,.,.,.
O=C(Nc1ccc(Cl)cc1)Nc1cc([N+](=O)[O-])ccc1F,i,i,i,i,i,.,.,.,.
COc1cccc(-c2nc(CS(=O)(=O)CC(=O)NC3CCCC3)c(C)o2)c1,i,i,i,i,i,.,.,.,.
Cc1ccc(NC(=O)CN2c3cccc4cccc(c34)S2(=O)=O)cc1S(=O)(=O)N1CCOCC1,i,i,i,i,i,.,.,.,.
Fc1ccc(-c2cc(C(F)(F)C(F)F)[nH]n2)cc1,41*,i,i,i,i,212%*,i,i,48*
O=C(CCNC(=O)N1CCn2c1nc1ccccc12)NCc1ccc(F)cc1,i,i,i,i,i,.,.,.,.
Cc1cc(C)nc(/N=C(\N)Nc2ccc(C(C)C)cc2)n1,32*,i,i,i,i,119%*,i,i,i
Fc1cccc(Cl)c1CN1CCN(c2nc3ccccc3s2)CC1,31*,i,i,i,i,224%*,i,i,i
COc1cc2c(c(OC)c1CC=C(C)C)C[C@H](c1ccc(O)cc1O)CO2,i,i,i,i,i,.,.,.,.
COc1cccc(CN2CCN(Cc3cc4ccccc4[nH]3)CC2CCO)c1 (stereo not drawn),123*,i,i,i,i,313%*,i,i,49*
SMILES,MrgX1 ag,MrgX1 allo act,RGS4 inh,MrgX1 antagonist,RGS4 pot,MrgX1 ag confirm,HEK293 Ca flux,HEK293 Ca counter,HEK293 Ca cntr2
COc1ccc2oc3ccccc3c(=O)c2c1,i,i,i,i,i,.,.,.,.
Cc1ccc(-n2ncc3c(NCc4ccc5c(c4)OCO5)ncnc32)c(C)c1,32*,i,i,i,i,224%*,i,i,48*
CC(C)OC(=O)CSc1nnc(-c2ccncc2)n1N,41*,i,i,i,i,i,i,i,i
CCOC(=O)c1oc2ccc(CNCCO)c(Cl)c2c1C,i,i,i,i,i,.,.,.,.
COc1cccc(Nc2nc3ccccc3n3nnnc23)c1,31*,i,i,i,i,125%*,i,i,i
Cc1nonc1NC(=O)CSc1nc(C23CC4CC(CC(C4)C2)C3)nc2ccccc12,i,i,i,i,i,.,.,.,.
CCc1ccc2nc(N3C(=O)C(O)=C(C(=O)c4ccco4)C3c3cccs3)sc2c1 (stereo not drawn),i,i,i,i,i,.,.,.,.
CCc1ccc(CNc2ccc3c(c2)ncn3CC)cc1,30*,i,i,i,i,166%*,i,i,i
O=C(CS(=O)(=O)Cc1ccccc1)Nc1nc2c(s1)CCCC2,i,i,i,i,i,.,.,.,.
NCC12CC3CC(C1)CC(c1ccc(Cl)cc1)(C3)C2,34*,i,i,i,-7.2*,135%*,i,i,i
O=C(COC(=O)c1nc(Cl)ccc1Cl)Nc1ccc2c(c1)OCO2,28*,i,i,i,i,i,i,i,i
O=C(NCCc1csc(-c2ccc(Cl)cc2)n1)c1ccco1,i,i,i,i,i,.,.,.,.
O=c1c2ccccc2sc2ccc(NCCCN3CCOCC3)cc12,34*,i,i,i,i,324%*,i,i,107*
Cc1cc2oc(=O)cc(CN3CCCc4ccccc43)c2cc1C,67*,i,i,i,i,179%*,i,i,i
CCc1nnc(NC(=O)CSc2nccn2-c2cccc(C)c2)s1,i,i,i,i,i,.,.,.,.
O=C(N/N=C/c1ccccc1OC(F)F)C1=COCCO1,i,i,i,i,i,.,.,.,.
